From ChEMBL document CHEMBL4406851, “Design, synthesis and biological evaluation of cinnamic acid derivatives with synergetic neuroprotection and angiogenesis effect” (Eur J Med Chem, 2019)
pEC50: −log10 of the molar value. Activity calls are given as the source filed them. No cut-off for these calls is given here.

Assays:
[1] = Neuroprotective activity against H2O2-induced cell damage in human HBMEC2 cells assessed as increase in cell viability preincubated for 24 hrs followed by H2O2 addition and measured after 4 hrs by MTT assay; assay type: functional, cell-based; conditions: HBMEC-2
Method in brief: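 Cells at 3.5×10^4 cells/mL in 96-well plates were grown 24 h (37 °C, 5% CO2). Test agent was added at five concentrations for 24 h, then H2O2 (4.8 mM stock) to model and drug wells. After PBS washes, MTT (5 mg/mL) was added for 4 h, formazan was dissolved in DMSO and OD was read at 550 nm. Proliferation rate = (drug − injury OD)/(control − injury OD). EC50 came from a formula using maximum concentration and summed, maximal and minimal rates.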

HBMEC-2 [2] = assay: Protection against H2O2-induced apoptosis in human HBMEC2 cells assessed as reduction in cell shrinkage at 1.56 to 6.25 uM preincubated for 24 hrs followed by H2O2 addition and measured after 4 hrs by Giemsa staining based inverted phase contrast microscopic analysis; assay type: functional
Method in brief: (§1)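 Cells at 3.5×10^4 cells/mL in 24-well plates were pretreated 24 h with compound at three concentrations, then H2O2 (4.8 mM stock) for 4 h. After PBS washes, cells were fixed in 4% paraformaldehyde/70% cold ethanol for 10 min. Staining was 6% Giemsa or DAPI for 5 min in the dark. Random fields were photographed at 200× by microscope, alongside control and model groups.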

SH-SY5Y [3] = assay: Protection against H2O2-induced apoptosis in human SH-SY5Y cells assessed as reduction in cell shrinkage at 1.56 to 6.25 uM preincubated for 24 hrs followed by H2O2 addition measured after 4 hrs by Giemsa staining based inverted phase contrast microscopic analysis; assay type: functional; method in brief: as §1
SH-SY5Y [4] = assay: Protection against H2O2-induced apoptosis in human SH-SY5Y cells assessed as reduction in cell disruption at 1.56 to 6.25 uM preincubated for 24 hrs followed by H2O2 addition measured after 4 hrs by Giemsa staining based inverted phase contrast microscopic analysis; assay type: functional; method in brief: as §1
HBMEC-2 [5] = assay: Protection against H2O2-induced apoptosis in human HBMEC2 cells assessed as decrease in nuclear fragmentation preincubated for 24 hrs followed by H2O2 addition measured after 4 hrs by DAPI staining based inverted phase contrast microscopic analysis; assay type: functional, cell-based; method in brief: as §1
SH-SY5Y [6] = assay: Protection against H2O2-induced apoptosis in human SH-SY5Y cells assessed as decrease in number of irregular cells preincubated for 24 hrs followed by H2O2 addition measured after 4 hrs by DAPI staining based inverted phase contrast microscopic analysis; assay type: functional, cell-based; method in brief: as §1
SH-SY5Y [7] = assay: Protection against H2O2-induced apoptosis in human SH-SY5Y cells assessed as decrease in nuclear fragmentation preincubated for 24 hrs followed by H2O2 addition measured after 4 hrs by DAPI staining based inverted phase contrast microscopic analysis; assay type: functional, cell-based; method in brief: as §1
[8] = Inhibition of H2O2-induced apoptosis in human HBMEC2 cells assessed as early apoptotic cells at 1.56 uM preincubated for 24 hrs followed by H2O2 addition measured after 4 hrs by Annexin V-FITC/propidium iodide staining based flow cytometry (reference value: 8.1 %); assay type: functional, HBMEC-2; set-up: scale not given: the % may be the effect or the level left
Method in brief: (§2)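 Cells were seeded at 3.5×10^4 cells/mL in 6-well plates at 37 °C, 5% CO2. Compound was added at three concentrations for 24 h, then H2O2 (4.8 mM stock solution) to model and drug wells for 4 h. Cells were collected, washed in cold PBS and resuspended in annexin-binding buffer. Staining was annexin V-FITC 10 min, then PI 5 min, in the dark, followed by flow cytometry with quadrant gating.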

[9] = Inhibition of H2O2-induced apoptosis in human HBMEC2 cells assessed as necrotic cells at 3.13 uM preincubated for 24 hrs followed by H2O2 addition measured after 4 hrs by Annexin V-FITC/propidium iodide staining based flow cytometry (reference value: 0.4 %); assay type: functional, HBMEC-2; set-up: scale not given: the % may be the effect or the level left; method in brief: as §2
[10] = Inhibition of H2O2-induced apoptosis in human HBMEC2 cells assessed as late apoptotic cells at 3.13 uM preincubated for 24 hrs followed by H2O2 addition measured after 4 hrs by Annexin V-FITC/propidium iodide staining based flow cytometry (reference value: 29.4 %); assay type: functional, HBMEC-2; set-up: scale not given: the % may be the effect or the level left; method in brief: as §2
[11] = Inhibition of H2O2-induced apoptosis in human HBMEC2 cells assessed as late apoptotic cells at 6.25 uM preincubated for 24 hrs followed by H2O2 addition measured after 4 hrs by Annexin V-FITC/propidium iodide staining based flow cytometry (reference value: 29.4 %); assay type: functional, HBMEC-2; set-up: scale not given: the % may be the effect or the level left; method in brief: as §2
[12] = Inhibition of H2O2-induced apoptosis in human HBMEC2 cells assessed as early apoptotic cells at 6.25 uM preincubated for 24 hrs followed by H2O2 addition measured after 4 hrs by Annexin V-FITC/propidium iodide staining based flow cytometry (reference value: 8.1 %); assay type: functional, HBMEC-2; set-up: scale not given: the % may be the effect or the level left; method in brief: as §2
SH-SY5Y [13] = assay: Inhibition of H2O2-induced apoptosis in human SH-SY5Y cells assessed as necrotic cells at 1.56 uM preincubated for 24 hrs followed by H2O2 addition measured after 4 hrs by Annexin V-FITC/propidium iodide staining based flow cytometry (reference value: 0.9 %); assay type: functional; set-up: scale not given: the % may be the effect or the level left; method in brief: as §2
SH-SY5Y [14] = assay: Inhibition of H2O2-induced apoptosis in human SH-SY5Y cells assessed as normal cells at 1.56 uM preincubated for 24 hrs followed by H2O2 addition measured after 4 hrs by Annexin V-FITC/propidium iodide staining based flow cytometry (reference value: 67.2 %); assay type: functional; set-up: scale not given: the % may be the effect or the level left; method in brief: as §2
SH-SY5Y [15] = assay: Inhibition of H2O2-induced apoptosis in human SH-SY5Y cells assessed as early apoptotic cells at 1.56 uM preincubated for 24 hrs followed by H2O2 addition measured after 4 hrs by Annexin V-FITC/propidium iodide staining based flow cytometry (reference value: 5.4 %); assay type: functional; set-up: scale not given: the % may be the effect or the level left; method in brief: as §2
SH-SY5Y [16] = assay: Inhibition of H2O2-induced apoptosis in human SH-SY5Y cells assessed as necrotic cells at 3.13 uM preincubated for 24 hrs followed by H2O2 addition measured after 4 hrs by Annexin V-FITC/propidium iodide staining based flow cytometry (reference value: 0.9 %); assay type: functional; set-up: scale not given: the % may be the effect or the level left; method in brief: as §2
SH-SY5Y [17] = assay: Inhibition of H2O2-induced apoptosis in human SH-SY5Y cells assessed as necrotic cells at 6.25 uM preincubated for 24 hrs followed by H2O2 addition measured after 4 hrs by Annexin V-FITC/propidium iodide staining based flow cytometry (reference value: 0.9 %); assay type: functional; set-up: scale not given: the % may be the effect or the level left; method in brief: as §2
SH-SY5Y [18] = assay: Inhibition of H2O2-induced apoptosis in human SH-SY5Y cells assessed as normal cells at 6.25 uM preincubated for 24 hrs followed by H2O2 addition measured after 4 hrs by Annexin V-FITC/propidium iodide staining based flow cytometry (reference value: 67.2 %); assay type: functional; set-up: scale not given: the % may be the effect or the level left; method in brief: as §2
SH-SY5Y [19] = assay: Inhibition of H2O2-induced apoptosis in human SH-SY5Y cells assessed as early apoptotic cells at 6.25 uM preincubated for 24 hrs followed by H2O2 addition measured after 4 hrs by Annexin V-FITC/propidium iodide staining based flow cytometry (reference value: 5.4 %); assay type: functional; set-up: scale not given: the % may be the effect or the level left; method in brief: as §2
Gallus gallus = species on record: Gallus gallus; assay: Induction of angiogenesis in chicken embryo assessed as up regulation of VEGFR2 mRNA expression at 1 mg/ml by RT-PCR analysis; assay type: functional, organism-based
Method in brief: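 Total RNA came from chick embryos of the 1 mg/mL CAM group (Trizol extraction) and was reverse-transcribed with M-MLV. SYBR real-time PCR ran 40 cycles of 94 °C 15 s / 60 °C 35 s, then 72 °C 10 min. Expression was quantified relative to controls by the 2^-ΔΔCT method.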

HBMEC-2 [20] = assay: Protection against H2O2-induced apoptosis in human HBMEC2 cells assessed as increase in cell number at 1.56 to 6.25 uM preincubated for 24 hrs followed by H2O2 addition and measured after 4 hrs by Giemsa staining based inverted phase contrast microscopic analysis; assay type: functional; method in brief: as §1

For `COc1cc(CNC(=O)/C=C/c2cc(OC)c(OC)cc2OC)ccc1O`, the pEC50 [1] was 5.49, the Activity (HBMEC-2 [2]) was “Active” and the Activity (SH-SY5Y [3]) was “Active”. For the same compound, the Activity (SH-SY5Y [4]) was “Active”, the Activity (HBMEC-2 [5]) was “Dose-dependent effect” and the Activity (SH-SY5Y [6]) was “Dose-dependent effect”. The Activity (SH-SY5Y [7]) was “Dose-dependent effect”, the Activity [8] was 9.1% and the Activity [9] was 0.1%. For the same compound, the Activity [10] was 10.5%, the Activity [11] was 10.2% and the Activity [12] was 8.3%. The Activity (SH-SY5Y [13]) was 1.4%, the Activity (SH-SY5Y [14]) was 70.4% and the Activity (SH-SY5Y [15]) was 4.3%. For the same compound, the Activity (SH-SY5Y [16]) was 0.1%, the Activity (SH-SY5Y [17]) was 1.1% and the Activity (SH-SY5Y [18]) was 82.3%. The Activity (SH-SY5Y [19]) was 2.6%, the Activity (Gallus gallus) was “Active” and the Activity (HBMEC-2 [20]) was “Active”.
